Measured values as given in ChEMBL document CHEMBL3045425, “Isolation and identification of precocenes and piperitone from essential oils as specific inhibitors of trichothecene production by Fusarium graminearum” (J Agric Food Chem, 2009).
Calls of active or inactive are those of the source. No cut-off for these calls is given here.

Assays:
[1] = tested on: Fusarium culmorum; assay: Inhibition of 3-acetyldeoxynivalenol production by Fusarium culmorum in liquid culture; assay type: functional, organism-based
[2] = tested on: Fusarium graminearum; assay: Effect on deoxynivalenol synthetic pathway intermediates accumulation in Fusarium graminearum at 1000 uM by TLC analysis; assay type: functional, organism-based
Summary of the method: (§1)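 Pooled broth (5 × 10 mL) was split into filtrate and mycelia. Filtrate was extracted with ethyl acetate and mycelia with methanol. n-Hexane and ethyl acetate fractions were examined spectroscopically for intermediate signals such as trichodiene.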

[3] = tested on: Fusarium graminearum; assay: Downregulation of Tri10 gene expression in Fusarium graminearum at 300 to 1000 uM measured after 72 hr by quantitative-RT-PCR analysis; assay type: functional, organism-based
Summary of the method: (§2)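 Spores (1 × 10^5/tube) grown in 5 mL SYEP medium with shaking at 300 rpm, 26.5 °C, for 72 h, with or without compound at 300 or 1000 µM. Mycelial total RNA was used for SYBR Green qRT-PCR on cDNA from 0.005 µg RNA: 95 °C 10 min, then 40 cycles of 95 °C 15 s / 60 °C 1 min. Normalised to β-tubulin mRNA; n = 3.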

[4] = tested on: Fusarium graminearum; assay: Downregulation of Tri6 gene expression in Fusarium graminearum at 300 to 1000 uM measured after 72 hr by quantitative-RT-PCR analysis; assay type: functional, organism-based; summary of the method: as §2
[5] = tested on: Fusarium graminearum; assay: Downregulation of Tri5 gene expression in Fusarium graminearum at 300 to 1000 uM measured after 72 hr by quantitative-RT-PCR analysis; assay type: functional, organism-based; summary of the method: as §2
[6] = tested on: Fusarium graminearum; assay: Downregulation of Tri4 gene expression in Fusarium graminearum at 300 to 1000 uM measured after 72 hr by quantitative-RT-PCR analysis; assay type: functional, organism-based; summary of the method: as §2
[7] = tested on: Fusarium graminearum; assay: microbe, parasite or virus in culture; assay type: functional
[8] = tested on: Fusarium graminearum; assay: microbe, parasite or virus in culture; assay type: functional; remark: listed apart in the source
[9] = tested on: Fusarium graminearum; assay type: functional, organism-based
[10] = tested on: Fusarium graminearum; assay: Growth inhibition of Fusarium graminearum assessed as mycelial weight at 26.5 degC after 7 days; assay type: organism-based; conditions: in vivo, 168 h
Summary of the method: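 Methanolic sample added to 5 mL SYEP (sucrose 5%, yeast extract 0.1%, polypeptone 0.1%), final methanol 0.3%. Inoculated with 1 × 10^5 spores/tube and shaken at 300 rpm, 26.5 °C, for 7 days. Mycelia were collected on cheesecloth, washed with water, dried at 100 °C for 3 h and weighed.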

[11] = tested on: Fusarium graminearum; assay: microbe, parasite or virus in culture; assay type: functional, organism-based; conditions: 168 h
[12] = tested on: Fusarium graminearum; assay type: functional, organism-based; remark: listed apart in the source
[13] = tested on: Fusarium graminearum; assay: Effect on deoxynivalenol synthetic pathway intermediates accumulation in Fusarium graminearum at 30 uM by TLC analysis; assay type: functional, organism-based; summary of the method: as §1
[14] = tested on: Fusarium graminearum; assay: Downregulation of Tri10 gene expression in Fusarium graminearum at 26.5 degC measured after 48 to 96 hr by quantitative-RT-PCR analysis; assay type: functional, organism-based
Summary of the method: (§3)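 SYEP liquid medium (5 mL/tube) inoculated with 1 × 10^5 spores and shaken at 300 rpm, 26.5 °C, with or without compound at 3 or 30 µM, for 48, 96 or 144 h. Total RNA was taken from the mycelia. SYBR Green real-time RT-PCR was run on cDNA from 0.005 µg RNA: 95 °C 10 min, then 40 cycles of 95 °C 15 s / 60 °C 1 min. β-tubulin mRNA was the reference; n = 3.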

[15] = tested on: Fusarium graminearum; assay: Downregulation of Tri6 gene expression in Fusarium graminearum at 26.5 degC measured after 48 to 96 hr by quantitative-RT-PCR analysis; assay type: functional, organism-based; summary of the method: as §3
[16] = tested on: Fusarium graminearum; assay: Downregulation of Tri5 gene expression in Fusarium graminearum at 3 to 30 uM at 26.5 degC measured after 48 to 144 hr by quantitative-RT-PCR analysis; assay type: functional, organism-based; summary of the method: as §3
[17] = tested on: Fusarium graminearum; assay: Downregulation of Tri4 gene expression in Fusarium graminearum at 3 to 30 uM at 26.5 degC measured after 48 to 144 hr by quantitative-RT-PCR analysis; assay type: functional, organism-based; summary of the method: as §3

CC(=O)c1cccc2oc(=O)[nH]c12 [4-ACETYL-2-BENZOXAZOLINONE]
IC50 [1]: 4 µM

CC1=CC(=O)[C@@H](C(C)C)CC1 [(-)-PIPERITONE]
Activity [2]: inactive | inhibition [3]: Active | inhibition [4]: Active | inhibition [5]: Active | inhibition [6]: Active | inhibition at 152 ppm [7]: 25% | inhibition at 5.7 ppm [8]: 20% | IC50 [9]: 61.2 ppm | Activity [10]: Non-toxic | IC50 [11]: 306 µM

COc1cc2c(cc1OC)OC(C)(C)C=C2 [PROCOCENE II]
IC50 [12]: 2 ppm | Activity [13]: inactive | inhibition [14]: Dose-dependent effect | inhibition [15]: Dose-dependent effect | inhibition [16]: Active | inhibition [17]: Active | IC50 [9]: 0.36 ppm | Activity [10]: Non-toxic | IC50 [11]: 1.2 µM

COc1ccc2c(c1)OC(C)(C)C=C2 [PROCOCENE I]
inhibition at 152 ppm [7]: 25% | inhibition at 5.7 ppm [8]: 20% | IC50 [9]: 1.3 ppm | IC50 [11]: 16.6 µM
